Converted amounts (≈) assume the structure as drawn. The source made the active and inactive calls. The calls are words filed in the database; no cut-off is given here. Non-standard residues stand in square brackets, D forms with d. Residues, ends and D or L forms follow the SMILES beside them. *: point of attachment. 2Nal = N[C@@H](Cc1ccc2ccccc2c1)C(=O)O; Mtr = COc1cc(C)c(S(=O)(=O)*)c(C)c1C; Piperidide = C1CCN(*)CC1 Where only a bound is given, the exact number is not on record here.

Chain of Vasopressin V2 receptor (P30518 whole entry): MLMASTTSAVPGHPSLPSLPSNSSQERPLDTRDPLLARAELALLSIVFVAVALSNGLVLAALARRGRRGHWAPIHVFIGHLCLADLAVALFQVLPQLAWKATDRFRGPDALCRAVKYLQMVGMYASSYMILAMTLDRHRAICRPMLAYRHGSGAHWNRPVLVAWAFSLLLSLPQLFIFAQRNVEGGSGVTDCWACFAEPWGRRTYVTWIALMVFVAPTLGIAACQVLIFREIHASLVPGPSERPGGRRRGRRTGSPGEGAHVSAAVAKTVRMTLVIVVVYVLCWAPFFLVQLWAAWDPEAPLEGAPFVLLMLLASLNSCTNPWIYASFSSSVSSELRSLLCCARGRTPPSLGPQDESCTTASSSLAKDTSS
Chain of 5-hydroxytryptamine receptor 6 (Homo sapiens) (P50406 whole entry): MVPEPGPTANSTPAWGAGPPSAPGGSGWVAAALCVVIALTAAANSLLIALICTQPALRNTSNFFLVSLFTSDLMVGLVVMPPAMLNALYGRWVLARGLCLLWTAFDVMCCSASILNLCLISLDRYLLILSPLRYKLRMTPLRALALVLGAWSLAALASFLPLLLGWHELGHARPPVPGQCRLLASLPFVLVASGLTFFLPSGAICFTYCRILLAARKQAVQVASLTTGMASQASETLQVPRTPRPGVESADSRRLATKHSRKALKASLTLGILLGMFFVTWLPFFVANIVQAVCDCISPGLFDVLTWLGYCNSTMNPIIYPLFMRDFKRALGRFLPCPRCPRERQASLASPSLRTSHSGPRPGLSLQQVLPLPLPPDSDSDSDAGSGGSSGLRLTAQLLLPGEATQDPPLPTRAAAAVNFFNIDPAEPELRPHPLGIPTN

System in the first data set: not listed separately
The data set is described as follows: Solubility of the compound at pH 7.4. The class given is physicochemical. The following applies: buffer. Summed up:
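Kinetic solubility measured at pH 7.4, reported in mg/L.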
In the case of `COc1ccc2c(c1)c(C(=O)N1CCCNCC1)c(C)n2S(=O)(=O)c1ccc(OC)c(C)c1C`, the concentration in solution (solubility) was 72 µg/mL (≈ 148 µM).

The next data set has as its target T1, Vasopressin V1b receptor (Homo sapiens, UniProt P47901).
T1 sequence (P47901 whole entry): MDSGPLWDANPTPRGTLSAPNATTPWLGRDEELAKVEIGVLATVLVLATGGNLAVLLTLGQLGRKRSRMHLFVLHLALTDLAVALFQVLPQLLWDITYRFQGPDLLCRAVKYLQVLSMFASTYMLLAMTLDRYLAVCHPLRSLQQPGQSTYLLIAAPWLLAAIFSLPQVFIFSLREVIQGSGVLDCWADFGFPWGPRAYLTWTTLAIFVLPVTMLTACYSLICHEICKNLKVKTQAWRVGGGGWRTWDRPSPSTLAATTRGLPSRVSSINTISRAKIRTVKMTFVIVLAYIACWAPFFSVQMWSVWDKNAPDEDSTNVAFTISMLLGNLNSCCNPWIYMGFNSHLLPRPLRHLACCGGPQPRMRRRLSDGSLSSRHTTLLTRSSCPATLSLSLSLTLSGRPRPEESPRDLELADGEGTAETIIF
The data set is described as follows: Antagonist activity at human vasopressin V1B receptor expressed in CHO cells assessed as inhibition of AVP-induced calcium mobilisation by luciferase reporter gene assay. The class given is functional, cell-based.
Conditions: not given
Consider `COc1ccc2c(c1)c(C(=O)N1CCCNCC1)c(C)n2S(=O)(=O)c1ccc(OC)c(C)c1C`, for which the 50% inhibitory concentration (IC50) came out at 371 nM.

The target of the next data set is T1, Vasopressin V1b receptor. The data set is described as follows: Displacement of [3H]-AVP from human vasopressin V1B receptor expressed in CHO cells. The class given is cell-based.
Conditions: not given
The procedure, abridged: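 Whole-cell binding in CHO cells expressing human receptor, [³H]AVP tracer, increasing compound concentrations; nonspecific binding with 10 µM lysine vasopressin. Affinity (Ki) from non-linear regression of specific binding versus concentration; mean of at least 2 independent experiments run in duplicate.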
The compound `COc1ccc(S(=O)(=O)n2c(C)c(C(=O)N3CCCN(C)CC3)c3ccccc32)c(C)c1C` came in with an inhibition constant Ki of 500 nM. This counts as sub-micromolar. Still for that read-out and setting: with `COc1cc(C)c(S(=O)(=O)N[C@@H](Cc2ccccc2)C(=O)NCCN2CCN(C)CC2)c(C)c1C` the figure was 500 nM; with `COc1ccc(S(=O)(=O)n2c(C)c(CC(=O)N(C)CCc3ccccn3)c3cc(F)ccc32)c(C)c1C`, 260 nM. Still for that read-out and setting: with `COc1ccc(S(=O)(=O)N2CC(C(=O)NCCCN3CCN(C)CC3)c3ccccc32)c(C)c1C` (centres undefined) the figure was 1200 nM; with `COc1cc(C)c(S(=O)(=O)N[C@@H](Cc2ccccc2)C(=O)N[C@H](Cc2ccccc2)C(=O)N2CCCCC2)c(C)c1C`, > 10000 nM; with `COc1cc(C)c(S(=O)(=O)N[C@@H](Cc2ccccc2)C(=O)NCCCN2CCOCC2)c(C)c1C`, 10000 nM. Still for that read-out and setting: with `COc1cc(C)c(S(=O)(=O)N[C@@H](Cc2ccccc2)C(=O)N(C)CCCN2CCN(C)CC2)c(C)c1C` the figure was 1000 nM; with `COc1cc(C)c(S(=O)(=O)N[C@@H](Cc2ccccc2)C(=O)NCCCN(C)C)c(C)c1C`, 2000 nM; with `COc1ccc(S(=O)(=O)n2c(C)c(C(=O)N3CCCNCC3)c3cc(C)ccc32)c(C)c1C`, 790 nM.

On to `COc1ccc(S(=O)(=O)n2c(C)c(CC(=O)NCCCN3CCN(C)CC3)c3cc(F)ccc32)c(C)c1C`, for which the Ki was 430 nM. Same read-out and setting: next, `COc1cc(C)c(S(=O)(=O)N[C@@H](Cc2ccccc2)C(=O)NCC(=O)N2CCCCC2)c(C)c1C` (Mtr-Phe-Gly-Piperidide): > 10000 nM; `COc1cc(C)c(S(=O)(=O)N[C@@H](Cc2ccccc2)C(=O)N2CCCN(C)CC2)c(C)c1C`: 3200 nM.

The compound `COc1ccc2c(c1)c(CC(=O)N1CCCNCC1)c(C)n2S(=O)(=O)c1ccc(OC)c(C)c1C` gave a Ki of 180 nM. Same read-out and setting: with `COc1ccc(S(=O)(=O)n2c(C)c(C(=O)NCCCN3CCN(C)CC3)c3ccccc32)c(C)c1C` the figure was 560 nM; with `COc1cc(C)c(S(=O)(=O)N[C@@H](Cc2ccccc2)C(=O)NCCCN2CCC(C)CC2)c(C)c1C`, 2500 nM; with `COc1ccc2c(c1)c(C(=O)N1CCCNCC1)c(C)n2S(=O)(=O)c1ccc(OC)c(C)c1C`, 190 nM. In the case of `COc1cc(C)c(S(=O)(=O)N[C@@H](Cc2ccccc2)C(=O)N[C@@H](Cc2ccc3ccccc3c2)C(=O)N2CCCCC2)c(C)c1C` (Mtr-Phe-[2Nal]-Piperidide), the Ki was > 10000 nM. The compound `COc1cc(C)c(S(=O)(=O)N[C@@H](Cc2ccccc2)C(=O)NC(Cc2ccc3c(N)nccc3c2)C(=O)N2CCCCC2)c(C)c1C` (some centres undefined) gave a Ki of 63 nM. This lies in the double-digit nanomolar range. The same measure, in the same setting: with `COc1ccc(S(=O)(=O)n2c(C)c(C(=O)N3CCCNCC3)c3cc(F)ccc32)c(C)c1C` the figure was 310 nM; with `COc1cc(C)c(S(=O)(=O)N[C@@H](Cc2ccccc2)C(=O)NCCCN2CCN(C)CC2)c(C)c1C`, 250 nM.

In turn, `COc1cc(C)c(S(=O)(=O)N[C@@H](Cc2ccccc2)C(=O)N[C@@H](Cc2ccccc2)C(=O)N2CCCCC2)c(C)c1C` showed a Ki of 630 nM.

The next data set addresses Vasopressin V2 receptor (Homo sapiens, UniProt P30518). Kind of data set: Displacement of [3H]-AVP from human vasopressin V2 receptor expressed in CHO cell membranes.
Conditions: not given
Summed up:
(§1)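 Membranes from CHO cells expressing the human receptor incubated with [³H]AVP and increasing compound concentrations. Nonspecific binding defined with 10 µM lysine vasopressin. Specific binding plotted against compound concentration; affinity derived by non-linear regression. Mean of at least 2 independent experiments in duplicate.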
Regarding `COc1ccc2c(c1)c(C(=O)N1CCCNCC1)c(C)n2S(=O)(=O)c1ccc(OC)c(C)c1C`, the inhibitory constant (Ki) was > 10000 nM.

System in a further data set: not listed separately
Kind of data set: Lipophilicity, log D of the compound at pH 7.4. In kind it is physicochemical. To be noted: buffer.
In turn, `COc1ccc2c(c1)c(C(=O)N1CCCNCC1)c(C)n2S(=O)(=O)c1ccc(OC)c(C)c1C` came in with a logD of 2.

Another data set deals with Vasopressin V1a receptor (Homo sapiens, UniProt P37288). The data set is described as follows: Displacement of [3H]-AVP from human vasopressin V1A receptor expressed in CHO cell membranes.
Chain of Vasopressin V1a receptor (P37288 whole entry): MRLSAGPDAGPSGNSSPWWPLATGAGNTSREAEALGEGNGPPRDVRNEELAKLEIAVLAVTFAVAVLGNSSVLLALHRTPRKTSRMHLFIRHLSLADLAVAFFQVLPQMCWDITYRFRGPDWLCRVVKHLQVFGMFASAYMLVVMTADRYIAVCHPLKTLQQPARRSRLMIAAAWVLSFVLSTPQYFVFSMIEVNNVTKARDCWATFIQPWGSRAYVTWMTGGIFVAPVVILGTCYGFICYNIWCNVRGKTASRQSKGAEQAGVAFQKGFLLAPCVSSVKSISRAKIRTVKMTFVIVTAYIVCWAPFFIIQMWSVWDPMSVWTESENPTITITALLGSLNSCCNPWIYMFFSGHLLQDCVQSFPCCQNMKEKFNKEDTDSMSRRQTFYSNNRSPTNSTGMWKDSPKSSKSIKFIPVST
Conditions: not given
Summed up:
as §1
For `COc1ccc2c(c1)c(C(=O)N1CCCNCC1)c(C)n2S(=O)(=O)c1ccc(OC)c(C)c1C`, the Ki is > 10000 nM.

Another data set has as its target 5-hydroxytryptamine receptor 6 (Homo sapiens) (UniProt P50406). Kind of data set: Binding affinity to 5HT6 receptor.
Conditions: not given
`COc1ccc(S(=O)(=O)N2CC(C(=O)NCCCN3CCN(C)CC3)c3ccccc32)c(C)c1C` (centres undefined): the outcome was Active.

In the next data set the target is T2, Oxytocin receptor (Homo sapiens, UniProt P30559).
T2 sequence (P30559 whole entry): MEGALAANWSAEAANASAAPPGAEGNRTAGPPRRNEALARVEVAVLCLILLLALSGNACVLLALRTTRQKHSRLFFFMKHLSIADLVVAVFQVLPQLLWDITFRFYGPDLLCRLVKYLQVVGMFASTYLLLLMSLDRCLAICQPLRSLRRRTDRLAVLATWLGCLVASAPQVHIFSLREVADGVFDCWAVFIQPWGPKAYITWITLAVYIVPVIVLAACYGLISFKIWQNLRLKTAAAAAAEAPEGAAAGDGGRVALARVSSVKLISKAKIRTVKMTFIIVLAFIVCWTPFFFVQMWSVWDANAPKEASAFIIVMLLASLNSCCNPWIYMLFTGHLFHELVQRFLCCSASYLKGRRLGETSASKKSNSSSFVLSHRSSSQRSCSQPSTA
Kind of data set: Displacement of [3H]oxytocin from human oxytocin receptor expressed in CHO cells. The class given is cell-based.
Conditions: not given
The procedure, abridged: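 Intact CHO cells expressing human receptor incubated with [³H]oxytocin plus increasing compound concentrations; 10 µM oxytocin defines nonspecific binding. Ki obtained by non-linear regression of specific binding against compound concentration; values averaged from at least 2 independent duplicate experiments.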
In the case of `COc1ccc2c(c1)c(CC(=O)N1CCCNCC1)c(C)n2S(=O)(=O)c1ccc(OC)c(C)c1C`, the Ki worked out at 320 nM. This counts as sub-micromolar. Still for that read-out and setting: with `COc1ccc2c(c1)c(C(=O)N1CCCNCC1)c(C)n2S(=O)(=O)c1ccc(OC)c(C)c1C` the figure was > 10000 nM.

The record behind these values is ChEMBL document CHEMBL1777716, “Identification and optimisation of novel sulfonamide, selective vasopressin V1B receptor antagonists” (Bioorg Med Chem Lett, 2011).
